Screens deposited in PubChem BioAssay by Johns Hopkins Ion Channel Center.
Most compounds without a hit are left out; they make up all but 3.8% or so of the library.
Kir21 block: Kir2.1 (mouse) channel inhibition; P35561; HEK293-Kir2.1, FluxOR thallium flux fluorescence; hits give low values; B-score at 10 µM; 0.85% of 310,000 active; AID 1672;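 active = fluorescence ratio B-score at or below minus 3 SD of library scores, with starting-brightness B-score within 2 SD, cut at about -4.2 in these data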;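 also: channel flux triggered by added potassium and thallium sulfate stimulus; B-score of peak minus minimum fluorescence over baseline after thallium stimulus; more negative B-score means stronger Kir2.1 block with less thallium influx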
KCNQ1 act: human KCNQ1 channel potentiation or activation. AID 2648. P51787. 0.35% of 310,000 active. CHO-K1 KCNQ1, thallium flux FluxOR fluorescence; hits give high values. B-score at 10 µM;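 active = fluorescence ratio B-score, a plate-corrected score, at least three library SD, with initial intensity B-score within 5 SD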
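Schedule – 37 °C overnight plating, 90-min dark dye load, 20-min compound pretreatment · System – stable KCNQ1 CHO-K1 line · Probe or stimulus – thallium- and potassium-containing depolarizing buffer · Measured by – kinetic FluxOR fluorescence, 10 s baseline plus 110 s post-stimulus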
hERG rescue: shields human hERG channel from block by proarrhythmic agents. Q12809. CHO-hERG, FluxOR thallium flux, dofetilide IC70 present. activation (rescue from dofetilide block), less the hit threshold, % at 10 µM. 0.51% of 310,000 active. AID 1511;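 active = activation above the mean of controls blocked by dofetilide plus 5 SD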;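 also: thallium influx through hERG after potassium depolarization seen as dye fluorescence rise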
KCNQ1 inh: inhibitors of human KCNQ1 potassium channel | P51787 | 1.3% of 310,000 active | CHO-K1 KCNQ1, FluxOR thallium flux fluorescence; hits give high values | B-score at 10 µM;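 active = compounds whose thallium flux B-score, printed positive for inhibition, exceeds three library SD while starting fluorescence stays within three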;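 also: channel opened by potassium depolarization with thallium stimulus after 20 min compound exposure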
KCNK9 block: inhibitors of human KCNK9 two-pore domain potassium channel | 1.2% of 310,000 active | B-score at 10 µM | Q9NPC2 | HEK293 KCNK9, FluxOR thallium flux fluorescence; hits give low values;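 active = ratio B-score over 3 SD below the library mean, with starting fluorescence within 5 SD of its mean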;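 also: negative B-score means less thallium flux so channel inhibition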
KCNK3 inh: human KCNK3 channel inhibition, primary screen; O14649; CHO-KCNK3 thallium flux, FluxOR fluorescence; hits give low values; 0.84% of 340,000 active; B-score at 10 µM;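 active = B-score under library mean minus 4 SD, starting fluorescence ratio at most library mean plus 5 SD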;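 also: more negative B-score means stronger inhibition of thallium flux through KCNK3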
Target sequence (O14649 whole entry, looked up): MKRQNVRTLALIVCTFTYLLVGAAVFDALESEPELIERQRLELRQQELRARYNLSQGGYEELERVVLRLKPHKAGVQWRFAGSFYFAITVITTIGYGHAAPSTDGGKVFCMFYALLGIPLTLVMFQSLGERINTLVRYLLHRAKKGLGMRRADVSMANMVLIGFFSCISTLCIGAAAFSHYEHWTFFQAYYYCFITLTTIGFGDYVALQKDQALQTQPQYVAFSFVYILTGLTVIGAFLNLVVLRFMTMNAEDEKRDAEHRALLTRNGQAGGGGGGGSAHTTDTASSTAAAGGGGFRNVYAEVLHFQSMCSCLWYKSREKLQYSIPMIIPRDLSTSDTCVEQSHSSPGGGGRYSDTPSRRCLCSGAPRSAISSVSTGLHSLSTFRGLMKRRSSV
KCNK3 confirm: human KCNK3 channel inhibition, confirmation assay; 99% of 2,400 active; shares compounds with KCNK3 inh; CHO-KCNK3 thallium flux, FluxOR fluorescence; 0% buffer, 100% carvedilol maximal block; ratio percent of control, % at 10 µM;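 active = ratio percent of control, averaged over triplicates, above buffer control mean plus 5 SD, cut at about 64% in these data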;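 also: ratio is the fluorescence rise from min to max over baseline after thallium stimulus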
KCNK3 noninduced: KCNK3 inhibitor counter-screen hit in non-induced cells; thallium flux ratio (lower = more inhibition) at 10 µM; 40% of 2,400 active; non-induced KCNK3 parental cells, FluxOR thallium flux; hits give low values; shares compounds with KCNK3 inh;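 active = thallium flux ratio, averaged over three wells, more than 5 SD below the buffer control mean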;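 also: host cells are CHO cells without KCNK3 induction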
Numbers stand for hits; - = inactive; . = no result given.

SMILES	Kir21 block	KCNQ1 act	hERG rescue	KCNQ1 inh	KCNK9 block	KCNK3 inh	KCNK3 confirm	KCNK3 noninduced
O=C(NCC1CCCN1S(=O)(=O)c1ccccc1)c1cccc(Cl)c1 (configuration not stated)	-	-	-	-	-	-	.	.
O=C1NC(=Nc2ccccc2)S/C1=C\c1ccccc1	-	-	-	-	-	-	.	.
CCCOC(=O)/C(=C\C=C\c1ccccc1)NC(=O)c1ccccc1	-	-	-	-	-	-10	147	0.15
COc1ccc(N2CCN(C(=O)CSc3nc(C)cs3)CC2)cc1	-	-	-	-	-	-	.	.
Cc1c(Nc2cc(Cl)c3nonc3c2[N+](=O)[O-])c(=O)n(-c2ccccc2)n1C	.	.	.	.	.	-18	145	0.096
COc1ccc(OCC(=O)Nc2ncc3c(n2)CC(C)(C)CC3=O)cc1	-	-	-	-	-	-	.	.
COc1ccc(S(=O)(=O)N2CCCCC2C)cc1 (configuration not stated)	-	-	-	-	-	-	.	.
CCCC(C(=O)NCCc1ccc(S(N)(=O)=O)cc1)c1ccccc1 (configuration not stated)	-	-	-	-	-	-	.	.
Cc1[nH]c2ccc(F)cc2c1CCN(Cc1cccnc1)C(=S)Nc1ccccc1	-	-	-	-	-	-10	91	-
COc1ccccc1OCCn1cc(C(=O)c2ccco2)c2ccccc21	-	-	-	-	-7.4	-12	102	-
c1ccc(CN2CCC(Nc3nc(-c4cccs4)nc4ccccc34)CC2)cc1	-	-	-	-	-	-10	126	0.14
Cc1ccc(NS(=O)(=O)c2ccc(C(=O)NC3CCN(Cc4ccccc4)CC3)cc2)cc1	.	.	.	.	.	-	.	.
CCn1c(NCc2cc(Br)ccc2NS(=O)(=O)c2ccc(C)cc2)nc2ccccc21	-	-	-	6	-	-11	120	-
CC(OC(=O)C1CC1)C(=O)Nc1cc(C(F)(F)F)ccc1Cl (configuration not stated)	-	-	-	-	-	-9.9	77	0.15
OC1CCCN(c2c3c(nc4cc(-c5cccc(F)c5)nn24)CCCC3)C1 (configuration not stated)	-	-	-	-	-	-	.	.
CCOc1ccccc1NC1=C(Cl)C(=O)N(Cc2ccccc2)C1=O	-	-	-	-	-	-8.8	117	0.15
O=C(CN1CCCc2ccccc21)N/N=C/c1ccccc1	-	-	-	-	-	-	.	.
Clc1ccc(C2Nc3ccccc3-n3cccc32)cc1 (configuration not stated)	-	-	-	-	-	-13	114	0.16
CCOC(=O)c1[nH]c2cc3c(cc2c1NC(=O)CN1CCCC1)OCO3	-	-	-	-	-	-	.	.
CCOC(=O)N1C/C(=C\c2ccccc2)C(=O)/C(=C/c2ccccc2)C1	-	-	-	10	-	-10	113	-
COc1ccc(C(=O)N/N=C(\C)c2ccccn2)cc1OC	-	-	-	-	-	-	.	.
Cc1nn(Cc2ccc(F)cc2)c2sc(C(=O)Nc3ccccc3N3CCOCC3)cc12	-	-	-	-	-	-	.	.
COc1ccc(NC(=S)N(CCc2c(C)[nH]c3ccc(C)cc23)Cc2cccnc2)cc1	-	-	-	-	-6.9	-12	96	0.15
O=C1c2ccccc2C(Nc2ccc(F)c(Cl)c2)N1Cc1ccco1 (configuration not stated)	-	-	-	-	-	-8.7	98	-
COCCNC(=O)c1onc(CSc2cc(C)ccc2C)c1C(=O)O	-	-	-	-	-	-	.	.
SMILES	Kir21 block	KCNQ1 act	hERG rescue	KCNQ1 inh	KCNK9 block	KCNK3 inh	KCNK3 confirm	KCNK3 noninduced
CCOC(=O)Cc1nn(Cc2ccccc2)c(=O)c2ccccc12	-	-	-	-	-	-9.9	109	0.15
CCCCCC(=O)Nc1ccc2oc(-c3cccnc3)nc2c1	-	-	-	-	-	-	.	.
CCc1ccc2c(CN(C)Cc3ccc(OC(F)F)c(OC)c3)cc(=O)oc2c1	-	-	-	-	-	-16	128	0.15
Cc1ccccc1CN(C)Cc1cc(=O)oc2c(C)c(C)ccc12	-	-	-	9	-	-11	118	0.14
Cc1cccc(Nc2cc(C)c3c(O)cccc3n2)c1C	-	-	-	-	-	-9.7	111	-
Cc1cccc(CSCCNC(=O)CSCc2ccc([N+](=O)[O-])cc2)c1	-	-	-	-	-	-	.	.
O=C(CSc1nc(-c2ccccc2)cc(=O)[nH]1)Nc1ccc(Br)cc1	-	-	-	-	-	-	.	.
N#Cc1nc(-c2ccco2)oc1N1CCN(c2cccc(Cl)c2)CC1	-	-	-	-	-	-9.6	111	-
Cc1ccc(-n2ncc3c2CCCC3NC(=O)c2ccccc2N2CCOCC2)cc1C (configuration not stated)	-	-	-	-	-	-	.	.
Nc1cc(S(=O)(=O)N2CCCCC2)ccc1Oc1ccc(Cl)cc1	-	-	-	-	-	-9	112	-
O=c1c2ccccc2nnn1Cc1ccc(F)cc1	-	-	-	-	-	-	.	.
COc1ccccc1NC(=O)C(C)N(C)Cc1ccc(Cl)s1 (configuration not stated)	-	-	-	-	-6.9	-	107	0.16
COc1ccc(N(C(C)C(=O)NCCSCc2cccc(Cl)c2)S(C)(=O)=O)cc1 (configuration not stated)	-	-	-	-	-	-	.	.
NC(=O)C1CCN(C(=O)/C=C/c2cccc(Br)c2)CC1	-	-	-	-	-	-	.	.
CC(C)[C@H](NC(=O)c1ccccc1F)C(=O)Nc1ccc(F)c(F)c1	-	-	-	-	-	-	.	.
O=C(Nc1cccc([N+](=O)[O-])c1)c1cnccn1	-	-	-	-	-	-	.	.
COc1ccc(CNC(=O)CCNS(=O)(=O)c2ccc(C)cc2)cc1	-	-	-	-	-	-	.	.
COC(=O)c1ccc(CSc2nnc3c(Cl)cc(Cl)cn23)o1	-	-	-	-	-	-	.	.
O=C1/C(=C/c2cccnc2)Sc2ccccc21	-	-	-	-	-	-9.6	102	-
COc1ccccc1N(CC(=O)N1CCCC1)S(=O)(=O)c1cc([N+](=O)[O-])ccc1Cl	.	.	.	.	.	-	.	.
CCOC(=O)c1c2c(c(=S)n(-c3ccccc3)c1N)CCC2	-	-	-	-	-	-10	123	0.11
O=C(/C=C/c1ccccc1)NC(=S)Nc1cccnc1	-	-	-	-	-	-	.	.
COC(=O)CSc1nnc2n(C3CCCCC3)c(=O)c3c4c(sc3n12)CCCC4	-	-	-	-	-	-9.5	96	0.15
CC(C)(C)C(=O)Nc1cccc(-c2nc3ccccc3[nH]2)c1	-	-	-	-	-	-11	93	-
